Published values pooled from the literature.
Compare with care: the assays were run in different laboratories.
Sample: Caco-2

| Structure (SMILES) | concentration | time | pH | quantity | value |
| --- | --- | --- | --- | --- | --- |
| CC(C)NCC(O)COc1cccc2ccccc12 (centres unmarked) | 10 µM | 2 h | pH 7.4 | Papp B→A | 19.5 ×10⁻⁶ cm/s |
| O=c1c2cc(Cl)c(CO)cc2[nH]c(=S)n1Cc1cncnc1 | 10 µM | 90 min | pH 7.4 | Papp B→A | 27 ×10⁻⁶ cm/s |
| C/C=C1/CN2CC[C@@]34c5cc(O)ccc5N(C)[C@]35OC[C@@]4(C(=O)OC)[C@H]1C[C@H]25 | 10 µM | 2 h | pH 7.4 | Papp A→B | 28.2 ×10⁻⁶ cm/s |
| CC(=O)c1c(C)c2cnc(Nc3ccc(C4CCN(CCS(C)(=O)=O)CC4)cn3)nc2n(C2CCCC2)c1=O | 10 µM | – | – | Papp A→B | 15.4 ×10⁻⁶ cm/s |
| C[C@H]1O[C@@H](O[C@H]2[C@@H](O)C[C@H](O[C@H]3[C@@H](O)C[C@H](O[C@H]4CC[C@@]5(C)[C@H](CC[C@@H]6[C@@H]5C[C@@H](O)[C@]5(C)[C@@H](C7=CC(=O)OC7)CC[C@]65O)C4)O[C@@H]3C)O[C@@H]2C)C[C@H](O)[C@@H]1O | – | – | pH 7.4 | Papp A→B | 1.4 ×10⁻⁶ cm/s |
| O=C1CCC(N2Cc3c(ccc4c3OCC43CCN(Cc4ccccc4)CC3)C2=O)C(=O)N1 (centres unmarked) | 10 µM | 2 h | – | Papp | 19 ×10⁻⁶ cm/s |
| CC(C)NCC(O)COc1cccc2ccccc12 (centres unmarked) | – | – | pH 7.4 | Papp B→A | 4.2 ×10⁻⁶ cm/s |
| CC(c1cncnc1)n1c(=S)[nH]c2ccc(Cl)cc2c1=O (centres unmarked) | 10 µM | 90 min | pH 7.4 | Papp A→B | 45.7 ×10⁻⁶ cm/s |
